Measured values as given in ChEMBL document CHEMBL3797085, “Structure-Based Design and Synthesis of Novel Inhibitors Targeting HDAC8 from Schistosoma mansoni for the Treatment of Schistosomiasis” (J Med Chem, 2016).

Assays:
Histone deacetylase 1 = Histone deacetylase 1 (Homo sapiens, UniProt Q13547); experiment: Inhibition of recombinant human HDAC1 using Cbz-(Ac)Lys-AMC as substrate preincubated for 90 mins followed by trypsin addition measured after 20 mins by fluorescence assay
Histone deacetylase 8 [1] = target: T1, Histone deacetylase 8 (Schistosoma mansoni, UniProt A5H660); experiment: Inhibition of recombinant Schistosoma mansoni HDAC8 expressed in Escherichia coli using Fluor de Lys as substrate preincubated for 90 mins followed by BML-KI176 addition measured after 45 mins by fluorescence assay
T1 sequence (A5H660 whole entry): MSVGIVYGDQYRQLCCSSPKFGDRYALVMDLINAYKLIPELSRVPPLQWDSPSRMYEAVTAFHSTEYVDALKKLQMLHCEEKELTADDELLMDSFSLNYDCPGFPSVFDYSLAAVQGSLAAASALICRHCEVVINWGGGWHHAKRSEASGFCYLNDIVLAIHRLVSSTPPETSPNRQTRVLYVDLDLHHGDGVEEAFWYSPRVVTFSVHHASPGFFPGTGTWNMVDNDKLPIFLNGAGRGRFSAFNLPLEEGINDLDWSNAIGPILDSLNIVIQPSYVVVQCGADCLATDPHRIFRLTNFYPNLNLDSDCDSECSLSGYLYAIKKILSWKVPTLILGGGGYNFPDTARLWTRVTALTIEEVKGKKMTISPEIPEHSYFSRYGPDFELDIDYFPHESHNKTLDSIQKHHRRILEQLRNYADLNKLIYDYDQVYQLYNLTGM
In short: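 smHDAC8 produced in E. coli. Fluor de Lys kit: compound, Fluor de Lys-HDAC8 substrate (50 µM) and enzyme incubated 90 min at 37°C, then Developer II for 45 min at 30°C. Reaction stopped with trichostatin A (2 µM). Fluorescence read at ex 390/em 460 nm. IC50 given as mean ± S.E.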

[2] = target: T2, Protein deacetylase HDAC6 (Homo sapiens, UniProt Q9UBN7); experiment: Inhibition of recombinant human HDAC6 using Cbz-(Ac)Lys-AMC as substrate preincubated for 90 mins followed by trypsin addition measured after 20 mins by fluorescence assay
T2 sequence (Q9UBN7 whole entry): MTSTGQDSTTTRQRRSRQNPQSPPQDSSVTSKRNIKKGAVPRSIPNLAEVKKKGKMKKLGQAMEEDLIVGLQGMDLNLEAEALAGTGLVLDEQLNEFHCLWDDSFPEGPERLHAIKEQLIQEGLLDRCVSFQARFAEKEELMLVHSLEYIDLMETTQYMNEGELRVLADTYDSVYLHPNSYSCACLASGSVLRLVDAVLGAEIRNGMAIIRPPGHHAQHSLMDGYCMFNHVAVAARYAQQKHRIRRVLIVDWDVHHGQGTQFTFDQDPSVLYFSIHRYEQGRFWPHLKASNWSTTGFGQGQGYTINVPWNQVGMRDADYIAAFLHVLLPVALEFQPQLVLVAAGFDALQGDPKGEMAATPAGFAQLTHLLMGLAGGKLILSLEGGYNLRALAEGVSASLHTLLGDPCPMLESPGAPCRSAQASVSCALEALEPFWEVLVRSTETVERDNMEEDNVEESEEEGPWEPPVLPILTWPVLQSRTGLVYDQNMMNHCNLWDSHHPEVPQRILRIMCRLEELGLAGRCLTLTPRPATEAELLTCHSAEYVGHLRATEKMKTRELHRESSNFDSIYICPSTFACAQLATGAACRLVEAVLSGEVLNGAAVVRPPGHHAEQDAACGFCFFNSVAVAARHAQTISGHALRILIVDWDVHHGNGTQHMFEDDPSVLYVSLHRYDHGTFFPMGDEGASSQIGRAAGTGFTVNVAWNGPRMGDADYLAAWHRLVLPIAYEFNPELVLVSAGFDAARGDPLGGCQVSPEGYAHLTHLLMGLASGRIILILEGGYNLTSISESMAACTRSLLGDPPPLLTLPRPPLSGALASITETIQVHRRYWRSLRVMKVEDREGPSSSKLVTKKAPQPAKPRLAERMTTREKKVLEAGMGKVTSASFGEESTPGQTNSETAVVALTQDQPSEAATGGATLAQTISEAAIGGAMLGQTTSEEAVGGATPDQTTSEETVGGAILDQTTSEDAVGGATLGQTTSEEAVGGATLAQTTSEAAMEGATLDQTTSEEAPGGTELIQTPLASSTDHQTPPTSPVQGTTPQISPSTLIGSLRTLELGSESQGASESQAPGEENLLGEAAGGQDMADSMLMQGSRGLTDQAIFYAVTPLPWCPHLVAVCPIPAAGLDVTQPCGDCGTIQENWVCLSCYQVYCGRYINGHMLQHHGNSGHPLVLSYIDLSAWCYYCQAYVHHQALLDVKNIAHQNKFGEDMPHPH

Histone deacetylase 8 [3] = target: T3, Histone deacetylase 8 (Homo sapiens, UniProt Q9BY41); experiment: Inhibition of recombinant human HDAC8 using Fluor de Lys as substrate preincubated for 90 mins followed by BML-KI176 addition measured after 45 mins by fluorescence assay
T3 sequence (Q9BY41 whole entry): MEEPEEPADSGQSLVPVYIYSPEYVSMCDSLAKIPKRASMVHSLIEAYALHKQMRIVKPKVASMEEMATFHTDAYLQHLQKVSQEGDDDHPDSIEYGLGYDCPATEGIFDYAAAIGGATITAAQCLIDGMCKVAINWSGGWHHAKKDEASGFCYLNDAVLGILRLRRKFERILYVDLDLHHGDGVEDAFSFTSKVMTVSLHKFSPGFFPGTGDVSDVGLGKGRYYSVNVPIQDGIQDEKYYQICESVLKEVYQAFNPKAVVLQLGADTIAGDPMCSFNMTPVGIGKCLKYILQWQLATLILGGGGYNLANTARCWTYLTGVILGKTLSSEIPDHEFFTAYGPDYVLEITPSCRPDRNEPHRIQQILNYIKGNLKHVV

[4] = Cytotoxicity against HEK293 cells assessed as cell viability at 50 uM after 24 hrs by Alamar Blue assay relative to control; type: cell-based; conditions: human, read-out: Activity
In short: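 AlamarBlue added after 24 h, incubated a further 21 h; resorufin fluorescence ex 560/em 590 nm. Triplicates; viability relative to untreated cells; daunorubicin positive control.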

Schistosoma mansoni [5] = experiment: Antiparasitic activity against schistosomula stage of Schistosoma mansoni assessed as parasite viability at 20 uM after 48 hrs by Alamar Blue assay relative to control; type: functional
In short: (§1)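 Mechanically transformed S. mansoni schistosomula, 100 per well, in Medium 199 with 10% FCS, penicillin, streptomycin and rifampicin, held 3 h at 37°C/5% CO2 before use. […] Resazurin added at 48 h; fluorescence (ex 530/em 590 nm) read 24 h later, corrected for drug-medium background. Ethanol-killed larvae as dead control. Triplicate wells, two biological replicates.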

Schistosoma mansoni [6] = experiment: Antiparasitic activity against schistosomula stage of Schistosoma mansoni assessed as parasite viability at 10 uM after 48 hrs by Alamar Blue assay relative to control; type: functional; in short: as §1

Chain of Histone deacetylase 1 (Q13547 whole entry): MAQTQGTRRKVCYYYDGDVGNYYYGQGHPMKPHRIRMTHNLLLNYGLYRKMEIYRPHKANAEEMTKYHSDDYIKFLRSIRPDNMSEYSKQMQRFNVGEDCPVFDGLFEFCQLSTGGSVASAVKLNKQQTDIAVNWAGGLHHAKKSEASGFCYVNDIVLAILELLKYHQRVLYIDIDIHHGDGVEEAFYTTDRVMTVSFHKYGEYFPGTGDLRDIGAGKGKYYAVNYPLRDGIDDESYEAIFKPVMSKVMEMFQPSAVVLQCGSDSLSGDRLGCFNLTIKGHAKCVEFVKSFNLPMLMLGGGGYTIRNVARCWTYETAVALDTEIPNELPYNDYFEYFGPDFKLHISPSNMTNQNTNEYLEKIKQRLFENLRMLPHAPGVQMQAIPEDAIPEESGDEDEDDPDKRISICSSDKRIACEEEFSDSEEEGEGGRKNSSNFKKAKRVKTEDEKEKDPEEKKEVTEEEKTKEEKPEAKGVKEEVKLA

Compound | IC50 (Histone deacetylase 1; read-out: IC50) [nM] | IC50 (Histone deacetylase 8 [1]; read-out: IC50) [nM] | IC50 ([2]; read-out: IC50) [nM] | IC50 (Histone deacetylase 8 [3]; read-out: IC50) [nM] | viability at 24 h, 50 µM [4] [%] | Activity (Schistosoma mansoni [5]) [%] | Activity (Schistosoma mansoni [6]) [%] | IC50 (Histone deacetylase 1) | IC50 (Histone deacetylase 8 [1]) | IC50 [2] | IC50 (Histone deacetylase 8 [3])
CC1Sc2ccc(C(=O)NO)cc2NC1=O (centres undefined) | 27500 | 1480 | 3600 | 970 | – | – | – | – | – | – | –
CCCOc1ccc(C(=O)NO)cc1NC(=O)c1ccccc1 | – | 267 | – | – | 97.4 | – | – | – | – | – | –
O=C1CCSc2ccc(C(=O)NO)cc2N1 | 9800 | 1220 | 1300 | 620 | – | – | – | – | – | – | –
O=C(C1CCCCC1)N1CC(=O)N2CCc3ccccc3C2C1 (centres undefined) [PRAZIQUANTEL] | – | – | – | – | – | 89 | 92 | – | – | – | –
COc1ccc(Cn2ccc3ccc(C(=O)NO)cc32)cc1 | – | 436 | – | – | – | 62.3 | 70.6 | – | – | – | –
COc1ccc(C(=O)NO)cc1NC(=O)c1cccc(-c2ccccc2)c1 | – | 290 | – | – | 76.2 | 57 | 58.8 | – | – | – | –
COC(=O)c1ccc(OC)c(NC(=O)c2ccc(-c3ccccc3)cc2)c1 | – | – | – | – | 47.2 | – | – | Not Active | Not Active | Not Active | Not Active
O=C(NO)c1cccc(NC2CCCCC2)c1 | 130000 | 3630 | – | 830 | 70.7 | – | 82.7 | – | – | – | –
O=C(NO)c1ccc(Cl)c(NC(=O)c2ccccc2)c1 | 11600 | 67 | 120 | 120 | 72.2 | – | 84.7 | – | – | – | –
O=C(NO)c1ccc(Cl)c(NC(=O)c2ccc([N+](=O)[O-])cc2)c1 | – | 394 | – | – | 79.1 | 68.1 | 85.3 | – | – | – | –
CCOc1ccc(C(=O)NO)cc1NC(=O)c1ccccc1 | 4600 | 129 | 1300 | 172 | 70.4 | – | 89.7 | – | – | – | –
O=C(NO)c1ccc(Cl)c(NC(=O)c2ccc(Oc3ccccc3)cc2)c1 | 8500 | 979 | 150 | 1080 | – | – | – | – | – | – | –
CCOc1ccc(C(=O)Nc2cc(C(=O)NO)ccc2OC)cc1 | 4400 | 305 | 1000 | 438 | 87.7 | – | – | – | – | – | –
Cc1ccc(C(=O)NO)cc1NC(=O)c1ccc2ccccc2n1 | 2700 | 96.1 | 90 | 30.3 | – | 59.4 | 74.9 | – | – | – | –
O=C(NO)c1cccc(NC(=O)c2ccccc2)c1 | – | 468 | – | 582 | – | 75.6 | 79.2 | – | – | – | –
